From ChEMBL document CHEMBL4257504, “Tricyclic xanthine derivatives containing a basic substituent: adenosine receptor affinity and drug-related properties” (Medchemcomm, 2018)
≈ marks a conversion by molar mass, not a printed value.

What was measured:
[1] = target: T1, Adenosine receptor A3 (Homo sapiens) (UniProt P0DMS8); assay: Displacement of [3H]PSB-11 from human adenosine A3 receptor expressed in CHO cell membranes at 1 uM relative to control
T1 sequence (whole entry): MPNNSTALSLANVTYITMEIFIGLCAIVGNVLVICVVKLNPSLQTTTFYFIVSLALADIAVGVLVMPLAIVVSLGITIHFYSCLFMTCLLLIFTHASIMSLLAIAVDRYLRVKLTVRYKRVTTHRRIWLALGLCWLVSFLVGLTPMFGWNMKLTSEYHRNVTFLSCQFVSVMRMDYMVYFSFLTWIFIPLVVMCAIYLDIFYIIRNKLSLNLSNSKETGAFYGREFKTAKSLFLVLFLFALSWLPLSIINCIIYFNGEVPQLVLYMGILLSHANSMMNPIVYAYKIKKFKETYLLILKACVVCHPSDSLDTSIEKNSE

Adenosine receptor A2a = Adenosine receptor A2a (Rattus norvegicus, UniProt P30543); assay: Displacement of [3H]MSX-2 from adenosine A2A receptor in rat brain striatal membranes; assay type: cell membranes, Striatum, Membrane
Method in brief: (§1)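 Membrane radioligand binding: A1 in rat brain cortical membranes and A2A in rat brain striatal membranes, with human A1 and A2A in recombinant CHO cell membranes. Radioligands are [3H]CCPA for A1 and [3H]MSX-2 for A2A. Full concentration-inhibition curves use six to ten concentrations spanning three orders of magnitude, with at least three independent experiments.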

Adenosine receptor A3 = target: T2, Adenosine receptor A3 (Homo sapiens, UniProt P0DMS8); assay: Displacement of [3H]PSB-11 from human adenosine A3 receptor expressed in CHO cell membranes
T2 sequence (P0DMS8 whole entry): T1 sequence (whole entry)
Method in brief: (§2)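 Membranes from CHO cells recombinantly expressing human A2B or A3 receptor. Radioligands are [3H]PSB-603 for A2B and [3H]PSB-11 for A3. Competition curves use six to ten test-compound concentrations spanning three orders of magnitude, with at least three independent experiments.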

Adenosine receptor A2b [2] = target: T3, Adenosine receptor A2b (Homo sapiens, UniProt P29275); assay: Displacement of [3H]PSB-603 from human adenosine A2B receptor expressed in CHO cell membranes
T3 sequence (P29275 whole entry): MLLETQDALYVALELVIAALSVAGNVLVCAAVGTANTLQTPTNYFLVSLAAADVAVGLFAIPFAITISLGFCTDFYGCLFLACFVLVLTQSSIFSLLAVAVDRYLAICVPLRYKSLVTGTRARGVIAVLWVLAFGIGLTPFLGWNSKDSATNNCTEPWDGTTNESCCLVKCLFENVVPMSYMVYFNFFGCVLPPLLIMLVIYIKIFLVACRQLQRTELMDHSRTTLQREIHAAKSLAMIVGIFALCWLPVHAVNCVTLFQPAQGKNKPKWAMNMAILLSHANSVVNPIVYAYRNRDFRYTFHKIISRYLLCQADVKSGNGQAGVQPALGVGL

[3] = Solubility of compound in water after over night incubation by UV spectroscopic method; assay type: physicochemical
Method in brief: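 Compound (10 mg, basic form) is suspended in 2 mL water, boiled 5 min, left overnight at 20 °C and filtered. The filtrate is diluted 10–80-fold in MeOH and read by UV in 90% MeOH/H2O. Concentration comes from seven-point standard curves (10^-3 to 10^-1 mg/mL) by linear regression, multiplied by the dilution factor.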

Adenosine receptor A1 = target: T4, Adenosine receptor A1 (Rattus norvegicus, UniProt P25099); assay: Displacement of [3H]CCPA from adenosine A1 receptor in rat brain cortical membranes; assay type: cell membranes; method in brief: as §1
T4 sequence (P25099 whole entry): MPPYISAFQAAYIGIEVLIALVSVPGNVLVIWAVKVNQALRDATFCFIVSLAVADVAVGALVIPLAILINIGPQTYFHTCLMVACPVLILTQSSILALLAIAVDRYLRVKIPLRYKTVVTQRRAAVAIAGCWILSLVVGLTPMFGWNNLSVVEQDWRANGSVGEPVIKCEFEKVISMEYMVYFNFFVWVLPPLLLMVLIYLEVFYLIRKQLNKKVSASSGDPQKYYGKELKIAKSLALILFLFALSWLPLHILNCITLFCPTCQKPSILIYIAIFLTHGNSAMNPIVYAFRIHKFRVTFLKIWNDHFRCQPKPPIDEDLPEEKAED

[4] = target: Adenosine receptor A2a (Rattus norvegicus) (UniProt P30543); assay: Displacement of [3H]MSX-2 from adenosine A2A receptor in rat brain striatal membranes at 1 uM relative to control; assay type: cell membranes; settings: Striatum, Membrane
Adenosine receptor A2b [5] = target: T3, Adenosine receptor A2b; assay: […] from human adenosine A2B receptor expressed in CHO cell membranes; settings: in the assay text read “[3H]PSB-603” for “[3H]PSB-602”; method in brief: as §2
[6] = target: T5, Adenosine receptor A1 (Rattus norvegicus) (UniProt P25099); assay: Displacement of [3H]CCPA from adenosine A1 receptor in rat brain cortical membranes at 1 uM relative to control; assay type: cell membranes
T5 sequence (whole entry): T4 sequence (P25099 whole entry)

[7] = target: T6, Adenosine receptor A2b (Homo sapiens) (UniProt P29275); assay: Displacement of [3H]PSB-603 from human adenosine A2B receptor expressed in CHO cell membranes at 1 uM relative to control
T6 sequence (whole entry): T3 sequence (P29275 whole entry)

[8] = (§3) Drug level in rat liver microsomes treated with 2-(4-(2-(1,3-Dibutyl-2,4-dioxo-1,2,3,4,7,8-hexahydropyrimido[2,1-f]purin-9(6H)-yl)ethyl)phenoxy)-N-(3-(diethylamino)propyl)-acetamide at 50 uM preincubated for 5 mins followed by addition of NADPH regenerating system and measured after 120 mins by UPLC/MS analysis; assay type: ADME, microsome; settings: 2 h
Method in brief: (§4)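 Incubations use pooled human (adult male and female) or rat liver microsomes at 1 mg/ml in 0.1 M Tris-HCl pH 7.4 with compound at 50 μM. After 5 min preincubation at 37 °C, an NADPH regenerating system is added to start the reaction. Cold methanol stops it at 120 min; samples are centrifuged and the supernatant analysed by UPLC/MS.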

[9] = as §3, with “in human” for “in rat”; assay type: ADME, microsome; settings: 2 h; method in brief: as §4

Sequence of Adenosine receptor A2a (P30543 whole entry): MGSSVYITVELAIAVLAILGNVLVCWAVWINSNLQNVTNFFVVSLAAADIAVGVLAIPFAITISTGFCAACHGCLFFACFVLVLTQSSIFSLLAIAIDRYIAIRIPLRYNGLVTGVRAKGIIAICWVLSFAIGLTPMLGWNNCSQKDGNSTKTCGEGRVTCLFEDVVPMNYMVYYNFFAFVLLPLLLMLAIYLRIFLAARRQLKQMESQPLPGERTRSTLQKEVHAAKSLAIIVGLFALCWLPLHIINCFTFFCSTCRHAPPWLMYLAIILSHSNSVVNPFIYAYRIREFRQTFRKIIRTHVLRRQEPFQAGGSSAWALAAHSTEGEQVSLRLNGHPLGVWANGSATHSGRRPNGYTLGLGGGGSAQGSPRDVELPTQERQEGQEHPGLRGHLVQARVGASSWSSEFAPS
Sequence of Adenosine receptor A2a (Rattus norvegicus) (P30543 whole entry): as above

Row | inhibition [1] [%] | Ki (Adenosine receptor A2a) [nM] | Ki (Adenosine receptor A3) [nM] | Ki (Adenosine receptor A2b [2]) [nM] | solubility [3] [µM] | Ki (Adenosine receptor A1) [nM] | inhibition [4] [%] | Ki (Adenosine receptor A2b [5]) [nM] | inhibition [6] [%] | inhibition [7] [%] | Drug metabolism [8] | Drug metabolism [9] | SMILES
1 | 36 | 303 | > 1000 | 340 | 823 (≈ 479 µg/mL) | 136 |  |  |  |  |  |  | CCCn1c(=O)c2c(nc3n2CCCN3CCc2ccc(OCC(=O)NCCCN(CC)CC)cc2)n(CCC)c1=O
2 | 28 | > 10000 | > 1000 |  |  | > 10000 | 37 | > 1000 | 22 | 39 |  |  | CCCn1c(=O)c2c(nc3n2CCCN3CCc2ccc(OCC(=O)NCc3cccc(OC)c3)cc2)n(CCC)c1=O
3 | 40 | > 10000 | > 1000 |  |  | 1010 | 32 | > 1000 |  | 43 |  |  | CCCCn1c(=O)c2c(nc3n2CCCN3CCc2ccc(OCC(=O)NCc3ccc(F)cc3)cc2)n(CCCC)c1=O
4 |  | 551 | 509 | 193 |  | 113 |  |  |  |  |  |  | CCCn1c(=O)c2c(nc3n2CCCN3CCc2ccc(OCC(=O)NCCN3CCCC3)cc2)n(CCC)c1=O
5 | 34 | 3230 | > 1000 |  |  | > 10000 |  | > 1000 | 26 | 22 |  |  | CCCn1c(=O)c2c(nc3n2CCCN3CCc2ccc(OCC(=O)NCc3ccccc3)cc2)n(CCC)c1=O
6 | 42 | 6520 | > 1000 |  |  | 684 |  | > 1000 |  | 18 |  |  | CCCCn1c(=O)c2c(nc3n2CCCN3CCc2ccc(OCC(=O)NCc3cccc(Cl)c3)cc2)n(CCCC)c1=O
7 | 23 | 2270 | > 1000 |  |  | > 10000 |  | > 1000 | 27 | 31 |  |  | CCCCn1c(=O)c2c(nc3n2CCCN3CCc2ccc(OCC(=O)NCCc3ccc(S(N)(=O)=O)cc3)cc2)n(CCCC)c1=O
8 |  | > 10000 | 1090 |  |  | > 10000 | 24 | > 1000 | 18 | -4 |  |  | CCCn1c(=O)c2c(nc3n2CCCN3CCc2ccc(OCC(=O)NCc3ccc(Cl)cc3)cc2)n(CCC)c1=O
9 |  |  |  |  |  |  |  |  |  |  | Metabolite_Detected | Metabolite_Detected | CCCCn1c(=O)c2c(nc3n2CCCN3CCc2ccc(OCC(=O)NCCC(=O)O)cc2)n(CCCC)c1=O
10 | 41 | 1630 | > 1000 |  |  | 1590 |  | > 1000 |  | 41 |  |  | CCCCn1c(=O)c2c(nc3n2CCCN3CCc2ccc(OCC(=O)NCc3cccc(OC)c3)cc2)n(CCCC)c1=O
11 |  | 242 | 155 | 113 | 189 (≈ 113 µg/mL) | 50.7 |  |  |  |  |  |  | CCCCn1c(=O)c2c(nc3n2CCCN3CCc2ccc(OCC(=O)NCCN(CC)CC)cc2)n(CCCC)c1=O
12 | 28 | 1870 | > 1000 |  |  | 10000 |  | > 1000 | 45 | 30 |  |  | CCCn1c(=O)c2c(nc3n2CCCN3CCc2ccc(OCC(=O)NCCc3ccc(S(N)(=O)=O)cc3)cc2)n(CCC)c1=O
13 |  |  |  |  |  |  |  |  |  |  | Metabolite_Detected | Metabolite_Detected | CCCCn1c(=O)c2c(nc3n2CCCN3CCc2ccc(OCC(=O)NCCCNCC)cc2)n(CCCC)c1=O
14 | 21 | 1120 | > 1000 |  |  | 509 |  | 911 |  |  |  |  | CCCn1c(=O)c2c(nc3n2CCCN3CCc2ccc(OCC(=O)NCCN3CCOCC3)cc2)n(CCC)c1=O
15 | 33 | 320 | > 1000 |  |  | 146 |  | 452 |  |  |  |  | CCCn1c(=O)c2c(nc3n2CCCN3CCc2ccc(OCC(=O)NCCCN3CCCC3)cc2)n(CCC)c1=O
16 | 46 | 671 | > 1000 |  |  | 181 |  | 298 |  |  |  |  | CCCCn1c(=O)c2c(nc3n2CCCN3CCc2ccc(OCC(=O)NCCN3CCOCC3)cc2)n(CCCC)c1=O
17 |  | 1290 | 602 |  |  | 320 |  | 578 |  |  |  |  | CCCCn1c(=O)c2c(nc3n2CCCN3CCc2ccc(OCC(=O)NCc3ccccc3)cc2)n(CCCC)c1=O
18 | 41 | 1360 | > 1000 |  |  | > 10000 |  | > 1000 | 37 | 31 |  |  | CCCn1c(=O)c2c(nc3n2CCCN3CCc2ccc(OCC(=O)NCc3ccc(F)cc3)cc2)n(CCC)c1=O
19 |  | 335 | 458 | 306 |  | 145 |  |  |  |  |  |  | CCCn1c(=O)c2c(nc3n2CCCN3CCc2ccc(OCC(=O)NCCCNC3CCCCC3)cc2)n(CCC)c1=O
20 |  | 271 | 508 |  | 1080 (≈ 615 µg/mL) | 120 |  | 179 |  |  |  |  | CCCn1c(=O)c2c(nc3n2CCCN3CCc2ccc(OCC(=O)NCCN(CC)CC)cc2)n(CCC)c1=O
21 |  | 807 | 572 |  |  | 1370 |  | > 1000 |  | 22 |  |  | CCCn1c(=O)c2c(nc3n2CCCN3CCc2ccc(OCC(=O)NCc3cccc(Cl)c3)cc2)n(CCC)c1=O
22 |  | 569 | 868 |  |  | 194 |  | 275 |  |  |  |  | CCCCn1c(=O)c2c(nc3n2CCCN3CCc2ccc(OCC(=O)NCCCn3ccnc3)cc2)n(CCCC)c1=O
23 |  | 1250 | 353 |  |  | 118 |  | 215 |  |  |  |  | CCCCn1c(=O)c2c(nc3n2CCCN3CCc2ccc(OCC(=O)NCCCNC3CCCCC3)cc2)n(CCCC)c1=O
24 |  |  |  |  |  |  |  |  |  |  | Metabolite_Detected |  | CCCCn1c(=O)[nH]c2nc3n(c2c1=O)CCCN3CCc1ccc(OCC(=O)NCCCN(CC)CC)cc1
25 | 44 | 1070 | > 1000 |  |  | 382 |  | > 1000 |  | 39 |  |  | CCCCn1c(=O)c2c(nc3n2CCCN3CCc2ccc(OCC(=O)NCCc3ccccn3)cc2)n(CCCC)c1=O
26 | 23 | 7310 | > 1000 |  |  | 593 |  | > 1000 |  | 31 |  |  | CCCCn1c(=O)c2c(nc3n2CCCN3CCc2ccc(OCC(=O)NCc3ccc(Cl)cc3)cc2)n(CCCC)c1=O
27 |  | 637 | 1000 |  |  | 605 |  | 862 |  |  |  |  | CCCn1c(=O)c2c(nc3n2CCCN3CCc2ccc(OCC(=O)NCCCn3ccnc3)cc2)n(CCC)c1=O
28 | 31 | 1360 | > 1000 |  |  | 563 |  | > 1000 |  | 39 |  |  | CCCn1c(=O)c2c(nc3n2CCCN3CCc2ccc(OCC(=O)NCCc3ccccn3)cc2)n(CCC)c1=O
